Screening data deposited in PubChem by Broad Institute.
DENV2 CPE = DENV2-induced cell death inhibition; 350,000 compounds, 1.7% hits; DENV2-infected cells, cytopathic effect rescue, plate reader; AID 651640; CPE inhibition, % at 9.99 µM; in the data active means CPE inhibition above about 20%, passing the limit was not always enough; inconclusive means no clear call, values can overlap the other calls; tested in BHK-21 cells;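 further: 0% = median of neutral control wells and 100% = median of positive control wells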
E-sel inducer = E-selectin induction on HUVECs. 260,000 compounds, 0.37% hits. activation, % at 7.58 µM. HUVEC E-selectin immunofluorescence imaging; normalized: neutral wells 0, TNF-alpha wells 100;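 active means mean E-selectin-positive cell signal at least 10% of the positive control, reached in at least 60% of replicates, without over 20% cell loss; inconclusive means no rule given, readout overlaps actives, possibly toxicity-flagged; inactive means the rest, including those meeting only one limit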
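Test system – human umbilical vein endothelial cells (HUVEC), E-selectin induction · Input – 3,000 HUVEC seeded per well · Buffer or medium – EGM-2, gelatin · Compound dosing – single-point compound dose · Detection – immunofluorescence imaging · Measure – percent E-selectin-positive cells · Controls – TNF-alpha high, DMSO low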
ERAP1 inh = blocks human ERAP1 aminopeptidase activity | AID 652197 | Q9NZ08 | 340,000 compounds, 0.15% hits | recombinant ERAP1, Leu-AMC fluorescence, 60 min | inhibition, % at 10.7 µM;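 active means mean replicate inhibition of at least 30%, or all replicates individually reaching that 30% level; inactive means mean below 30% and not every replicate reaching it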;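 further: 0% = neutral control wells and 100% = L-leucinethiol positive control wells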
Target sequence (Q9NZ08 whole entry, looked up): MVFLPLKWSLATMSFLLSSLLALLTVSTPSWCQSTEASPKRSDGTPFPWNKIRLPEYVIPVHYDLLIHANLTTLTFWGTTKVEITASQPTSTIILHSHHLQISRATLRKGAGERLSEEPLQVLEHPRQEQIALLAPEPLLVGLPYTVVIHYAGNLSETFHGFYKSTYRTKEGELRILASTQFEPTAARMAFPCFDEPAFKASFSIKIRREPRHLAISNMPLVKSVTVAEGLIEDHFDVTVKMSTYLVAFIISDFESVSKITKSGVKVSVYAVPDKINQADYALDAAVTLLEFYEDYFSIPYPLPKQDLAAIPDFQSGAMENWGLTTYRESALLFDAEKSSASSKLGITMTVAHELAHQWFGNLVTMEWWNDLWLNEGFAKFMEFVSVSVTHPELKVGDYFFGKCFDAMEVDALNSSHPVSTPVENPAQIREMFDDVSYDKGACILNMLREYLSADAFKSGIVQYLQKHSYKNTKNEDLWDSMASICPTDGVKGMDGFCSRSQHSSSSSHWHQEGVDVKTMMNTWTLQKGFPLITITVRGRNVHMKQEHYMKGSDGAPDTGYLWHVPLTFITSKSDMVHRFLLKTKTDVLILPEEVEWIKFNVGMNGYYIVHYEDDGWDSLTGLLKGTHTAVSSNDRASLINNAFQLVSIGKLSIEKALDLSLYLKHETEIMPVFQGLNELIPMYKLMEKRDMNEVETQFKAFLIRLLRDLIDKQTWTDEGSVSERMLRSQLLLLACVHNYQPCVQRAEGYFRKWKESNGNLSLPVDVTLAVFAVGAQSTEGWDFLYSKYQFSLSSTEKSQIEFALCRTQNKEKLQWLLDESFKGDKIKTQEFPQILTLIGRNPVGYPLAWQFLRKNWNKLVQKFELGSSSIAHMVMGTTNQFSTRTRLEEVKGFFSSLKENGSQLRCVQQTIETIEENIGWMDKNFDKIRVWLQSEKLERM
CFTR F508del cor = CFTR F508del correction in bronchial cells | AID 720511 | CFBE cells, YFP halide quenching; stimulated with forskolin plus potentiator P3; % fluorescence drop versus neutral controls | 350,000 compounds, 0.36% hits | activity (quench increase), % at 7.58 µM;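 active means mean added fluorescence quench of at least 8% versus neutral control, with both replicates also reaching 8%; inconclusive means only one of the mean or replicate conditions met; inactive means mean below 8% and not both replicates reaching 8%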;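 further: cells transiently co-express mutant CFTR-F508del with the halide-sensitive YFP; corrector assay measuring rescue of mutant channel to the surface after 24 h compound exposure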
FGF22 binding = FGF22 (human) thermal shift binding; recombinant FGF22 thermal shift, SYPRO orange fluorescence; percent of sucrose octasulfate shift, DMSO zero; activity (Tm shift, normalised), % at 9.99 µM; 340,000 compounds, 1.5% hits;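 active means mean Tm shift, scaled 0 neutral to 100 positive control, at about 1.3% or above, every replicate too, limit read from the data; inconclusive means no clear call, values can overlap the other calls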
An asterisk follows results filed as active; ? = inconclusive; nt = no result given; ! = not active in a repeat. A selection: hits, their analogues and other compounds. The true share with any hit is near 3.7%.

SMILES | DENV2 CPE | E-sel inducer | ERAP1 inh | CFTR F508del cor | FGF22 binding
CC(C)NC(=O)Nc1ccc2c(c1)C(=O)N([C@H](C)CO)C[C@@H](C)[C@H](CN(C)S(=O)(=O)c1cn(C)cn1)O2 | -5 | 0 | -3 | 0 | 0
C[C@H]1CN([C@@H](C)CO)C(=O)CCCn2nncc2CO[C@H]1CN(C)S(=O)(=O)c1ccc(Oc2ccccc2)cc1 | 30*! | 3 | -1 | 0 | 0
O=C(Nc1ccc(Br)cn1)c1cccc2ccccc12 | -3 | nt | -7 | 14* | 0
CCC(=O)N(C)C[C@@H]1Oc2cc(-c3cncnc3)ccc2S(=O)(=O)N([C@@H](C)CO)C[C@@H]1C | 1 | 0 | 11 | -2 | 0
COc1cc(OC)cc(C(=O)c2c(C)c(C#N)c3ccccn23)c1 | 9 | nt | -3 | 17* | 0
CC(C)NC(=O)Nc1ccc2c(c1)C(=O)N([C@@H](C)CO)C[C@H](C)[C@H](CN(C)Cc1ccc(C(F)(F)F)cc1)OCCCC[C@@H](C)O2 | -1 | nt | 0 | 3 | 0
CCc1ccccc1NC(=S)NC1CC2CCC(C1)N2Cc1ccc(F)cc1 (configuration not stated) | nt | nt | -5 | -1 | 1.5*
COc1cccc(-c2ccc([C@@H]3[C@H]4CNCC(=O)N4[C@H]3CO)cc2)c1 | 3 | 0 | 0 | -2 | nt
CCCCN(C)C(=O)c1ccc(CS(=O)(=O)c2ccccc2C)o1 | 1 | nt | -3 | 0 | 0
CNC(=O)C[C@H]1CC[C@@H]2[C@H](COC[C@@H](O)CN2Cc2ccccc2F)O1 | 0 | 0 | -3 | -1 | 0
CCC(=O)N1[C@@H]2c3ccc(-c4cccc(F)c4)c(=O)n3C[C@@H]2[C@@H](CO)[C@@H]1C(=O)OC | 76* | 0 | 2 | 0 | 0
O=C(NCC1CCCO1)c1ccccc1OCc1ccc(Cl)cc1 (configuration not stated) | 65* | 2 | 3 | 3 | nt
Cc1ccc(S(=O)(=O)N(C)C[C@@H]2OCCCC[C@H](C)Oc3ccc(NC(=O)Nc4ccc(C(F)(F)F)cc4)cc3C(=O)N([C@@H](C)CO)C[C@H]2C)cc1 | 23* | nt | 2 | 3 | 0
O=C(NNC(=S)Nc1ccc(F)c(Cl)c1)C1CC1 | 18 | 0 | 7 | -2 | 0
O=C(NCc1cccc(F)c1)[C@@H]1[C@@H](CO)[C@@H]2Cn3c(ccc(-c4ccncc4)c3=O)[C@H]1N2CC1CC1 | -4 | 0 | 0 | 3 | 0
COc1ccccc1Nc1nc2cc(C)ccc2cc1C#N | -1 | 2 | -1 | -1 | 43*
COc1cccc(-c2ccc(C3[C@@H]4CN(C(=O)Cc5ccccc5)C[C@H]3N4)cc2)c1 (some centres not stated) | -3 | 0 | nt | 1 | nt
O=C(NCCO)c1ccc2c3n(nc2c1)-c1ccccc1CO3 | 69* | 0 | 1 | 0 | 0
CO[C@H]1CC[C@@H]2CCOc3ccc(C#N)cc3C(=O)N(C)C[C@@H](OC)[C@@H](C)C(=O)N(C)C[C@H]1O2 | -3 | 0 | -3 | nt | 0
COCC#Cc1cnc2c(c1)C(=O)N([C@H](C)CO)C[C@@H](C)[C@H](CN(C)Cc1ccccc1F)O2 | nt | 0 | nt | -3 | nt
COc1ccc(NC(=O)Nc2ccc3c(c2)CC(=O)N([C@@H](C)CO)C[C@H](C)[C@H](CN(C)S(=O)(=O)c2cn(C)cn2)O3)cc1 | -6 | nt | 0 | 3 | 0
C[C@H](CO)N1C[C@H](C)[C@H](CN(C)S(=O)(=O)c2ccccc2)OCCCC[C@H](C)Oc2ccc(NC(=O)Nc3ccc(F)cc3)cc2C1=O | 22* | 0 | 2 | -1 | -1
CCCN1[C@H](C(=O)NCC(F)(F)F)[C@@H](CO)[C@@H]2Cn3c(ccc(-c4ccccc4)c3=O)[C@@H]21 | 92* | 0 | 2 | -2 | 0
O=C(O)CCc1ccc(-c2cccs2)n1CC(=O)Nc1ccccc1C(F)(F)F | 3 | -1 | -2 | 0 | 43*
O=C(C[C@@H]1CC[C@H]2[C@@H](COC[C@@H](O)CN2Cc2ccccc2)O1)NCCc1ccccc1 | 3 | 0 | -1 | 3 | nt
SMILES | DENV2 CPE | E-sel inducer | ERAP1 inh | CFTR F508del cor | FGF22 binding
N#C[C@@H]1[C@H](c2ccccc2-c2ccccc2F)[C@H](CO)N1C(=O)C1CCC1 | 0 | 0 | -2 | -2 | 0
CN(C)C(=O)C[C@H]1CC[C@@H]2[C@H](COC[C@H](O)CN2CC2CC2)O1 | ? | 0 | -4 | 4 | 0
C[C@H]1CN([C@@H](C)CO)C(=O)c2cccc(NS(=O)(=O)c3cccs3)c2O[C@H]1CN(C)Cc1ccc2c(c1)OCO2 | -6 | -10 | 4 | -4 | 0
O=C(Nc1ccccc1N1CCCCC1)C1=COCCO1 | ? | 35* | -1 | -2 | 0
CS/C(=C/[N+](=O)[O-])Nc1cccc2c1C(C)CC2(C)C (configuration not stated) | 2 | nt | 0 | 0 | 44*
O=C(c1ccc([N+](=O)[O-])cc1)N1CCSC1c1ccc(Cl)cc1 (configuration not stated) | -3 | 0 | -3 | 4 | 43*
O=C(COC(=O)c1c(F)cccc1F)NCc1ccc2c(c1)OCO2 | -7 | 0 | 2 | 0 | 0
O=C(Nc1ccccc1)N1CCCCN2[C@H](CO)[C@@H](c3ccc(-c4ccccc4F)cc3)[C@@H]2C1 | 10 | 0 | 0 | 2 | -1
COc1cccc(C(=O)Nc2ccc3c(c2)C(=O)N(C)[C@H]2CC[C@H](CC(=O)NCC4CC4)O[C@H]2CO3)c1 | 1 | 0 | -1 | 0 | 0
CCc1nc(C)cn1S(=O)(=O)c1ccc(Br)cc1 | 5 | nt | 1 | -4 | 0
CC(=O)NC[C@@H]1[C@@H](c2ccc(-c3ccccc3F)cc2)[C@@H](CO)N1C(C)=O | 20* | 0 | 2 | 3 | 1
Cc1ccccc1S(=O)(=O)N1[C@@H](c2ccc(F)cc2)C(C(=O)O)=CC[C@H]1c1ccc(Cl)cc1 | 0 | nt | 5 | 1 | 2.2*
CO[C@H](CN(C)C(=O)c1cnccn1)[C@H](C)CN([C@@H](C)CO)S(=O)(=O)c1ccc(Cl)cc1 | -2 | 0 | -1 | -1 | 0
Cc1ccc(S(=O)(=O)N(C)C[C@@H]2OCCCC[C@@H](C)Oc3ccc(NS(=O)(=O)c4c(C)noc4C)cc3C(=O)N([C@H](C)CO)C[C@@H]2C)cc1 | -2 | 0 | -2 | 2 | 0
Cn1c(CC(=O)NN)c(Sc2ccccc2)c2ccccc21 | 7 | 0 | -2 | 12* | 0
COc1ccc2c(c1)OC[C@H]1[C@H]2N2C(=O)c3ccc(F)cc3NC(=O)[C@@]2(C)[C@H]1c1ccccc1 | 55* | 0 | -1 | -1 | 0
C[C@H]1CCCCO[C@@H](CN(C)C(=O)c2ccncc2)[C@@H](C)CN([C@@H](C)CO)C(=O)c2cc(NC(=O)NC3CCCCC3)ccc2O1 | 21* | 0 | nt | -1 | 0
COCCCn1c(=O)/c(=C\c2ccccc2OC(F)F)s/c1=C(/C#N)C(N)=O | 0 | 38* | 2 | -1 | 0
